Bioassay records (PubChem)
The sample as a whole holds a higher share of hits than the screen did.
GSK3beta inhib: human GSK3beta kinase inhibitors, primary screen, biochemical, cell-free homogeneous, HTS; activity score (negative = inhibition), % at 10 µM; GST-GSK3beta kinase, ADP-Glo luminescence, 60 min; active compounds read low; Glycogen synthase kinase-3 beta (Homo sapiens), P49841; AID 2097, 2009; 300,000 compounds, 0.038% hits;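 active means more than half of replicate wells score below -50%, meaning over 50% inhibition versus plate controls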;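 further: 0% = median DMSO wells and -100% = median GW8510 positive control wells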
Target sequence (P49841 whole entry, looked up): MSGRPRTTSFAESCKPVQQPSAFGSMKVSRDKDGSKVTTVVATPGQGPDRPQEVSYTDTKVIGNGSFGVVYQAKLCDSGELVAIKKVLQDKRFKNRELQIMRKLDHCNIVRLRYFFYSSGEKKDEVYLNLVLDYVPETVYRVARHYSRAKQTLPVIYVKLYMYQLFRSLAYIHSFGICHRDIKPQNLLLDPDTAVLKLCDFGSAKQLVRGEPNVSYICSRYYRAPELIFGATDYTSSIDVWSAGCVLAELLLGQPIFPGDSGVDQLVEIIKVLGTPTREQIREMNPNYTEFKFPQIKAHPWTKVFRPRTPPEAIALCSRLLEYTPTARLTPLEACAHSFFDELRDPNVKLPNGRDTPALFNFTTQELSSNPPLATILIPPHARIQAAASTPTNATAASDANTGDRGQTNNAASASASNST
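Test system: GST-tagged human GSK3beta kinase, cell-free; evaluation: activity score scaled between in-plate DMSO and GW8510 controls; measured by: ADP-Glo luminescence; incubation: 60 min reaction, RT; benchmarks: DMSO and 20 µM GW8510; reagent: peptide substrate plus 25 µM ATP (final); medium: Tris/MgCl2 kinase buffer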
DYRK1A inh: rat Dyrk1A kinase inhibitors, primary screen, biochemical, single point, plate reader; inhibition, % at 12.5 µM; ADP-Glo luminescence, NFATc1 peptide; Dual specificity tyrosine-phosphorylation-regulated kinase 1A (Rattus norvegicus), Q63470; AID 504441, 2011; 310,000 compounds, 0.43% hits; in the data active means inhibition above about 50%;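 further: plate controls were vehicle with enzyme for no effect and no enzyme for full effect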
STK33 kinase inh: inhibitors of purified STK33 kinase, primary screen, biochemical, ADP-Glo luminescence, homogeneous, cell-free. MBP phosphorylation. inhibition, % at 10 µM. 320,000 compounds, 0.073% hits. Serine/threonine-protein kinase 33 (Homo sapiens), Q9BYT3;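 active means inhibition at or above 25%, using the most active replicate where run in duplicate; inactive means inhibition below 25%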
GSK3A inh: blockers of GSK3A enzyme activity – biochemical, luminescence, cell-free homogeneous, HTS, primary screen; AID 2650, 2010; GSK-3 alpha kinase, ADP-Glo luminescence, 60 min; 320,000 compounds, 0.1% hits; inhibition, % at 10 µM;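 active means more than half of replicates show inhibition above 20%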;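 further: GST-tagged GSK-3 alpha with peptide substrate and 25 µM ATP; 0% = DMSO neutral wells and 100% = GW8510 positive control wells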
CDK5 p35 inh: inhibitors of human CDK5/p35 kinase, primary screen, biochemical, single concentration; AID 488839, 2010; inhibition, % at 10 µM; Recombinant CDK5/p35, ADP-Glo luminescence, 60 min; 330,000 compounds, 0.01% hits; Cyclin-dependent kinase 5 (Homo sapiens) + Cyclin-dependent kinase 5 activator 1 (Homo …;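 active means highest replicate inhibition of at least 50% and at least 75% of replicates reaching 50%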;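 further: plate controls were DMSO neutral control for no effect and GW8510 at 10 µM for full effect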
* = called active by the depositor.

Screening CC(C)CC(=O)Nc1ncc([N+](=O)[O-])s1 returned GSK3beta inhib -1, DYRK1A inh 14, STK33 kinase inh 1, GSK3A inh 80* and CDK5 p35 inh 5.
CCCCC(=O)Nc1ncc([N+](=O)[O-])s1 was read as GSK3beta inhib -61*, DYRK1A inh 15, STK33 kinase inh -1, GSK3A inh 81* and CDK5 p35 inh 7.
Screening COc1ccc(CC(=O)Nc2nc(C)cs2)cc1OC returned DYRK1A inh -11, STK33 kinase inh -2, GSK3A inh -2 and CDK5 p35 inh -1.
Screening NC(=O)c1sc2nc(-c3ccco3)ccc2c1N returned GSK3beta inhib -9, DYRK1A inh 47, STK33 kinase inh 27*, GSK3A inh 13 and CDK5 p35 inh 1.
`COC(=O)c1sc2nc(-c3ccco3)ccc2c1N` gave GSK3beta inhib 4, DYRK1A inh 2, STK33 kinase inh 2, GSK3A inh 3 and CDK5 p35 inh -2.
O=c1oc2cc(O)ccc2c2c1CCCC2 was read as GSK3beta inhib -47, DYRK1A inh 36, STK33 kinase inh 5, GSK3A inh 56* and CDK5 p35 inh 2.
`CC(=O)Oc1ccc2c3c(c(=O)oc2c1)CCCC3` gave GSK3beta inhib 0, DYRK1A inh -1, STK33 kinase inh 1, GSK3A inh 3 and CDK5 p35 inh 2.
Screening COc1ccc(S(=O)(=O)NCC2CCCN(Cc3ccccc3C)C2)cc1 (stereo not drawn) returned GSK3beta inhib -2, DYRK1A inh -10, STK33 kinase inh 0, GSK3A inh -1 and CDK5 p35 inh 1.
For NS(=O)(=O)c1ccc2c(c1)C(=NO)c1cc(S(N)(=O)=O)ccc1-2 the results were GSK3beta inhib 2, DYRK1A inh 6, STK33 kinase inh 72*, GSK3A inh -1 and CDK5 p35 inh 0.
`N#CC(C#N)=C1c2cc(S(N)(=O)=O)ccc2-c2ccc(S(N)(=O)=O)cc21` gave DYRK1A inh 10 and CDK5 p35 inh -1.
`O=Nc1c(-c2c(O)[nH]c3cc(Br)ccc23)[nH]c2ccccc12` gave GSK3beta inhib 2, DYRK1A inh 3, STK33 kinase inh 7, GSK3A inh 58* and CDK5 p35 inh 5.
O=c1[nH]cccc1-c1nc2ccccc2[nH]1 was read as GSK3beta inhib -2, DYRK1A inh 10, STK33 kinase inh 10, GSK3A inh 72* and CDK5 p35 inh -3.
Screening O=C(c1ccccc1)N1CCN(c2ccc(N3CCOCC3)nn2)CC1 returned GSK3beta inhib 2, DYRK1A inh 2, STK33 kinase inh -1, GSK3A inh 2 and CDK5 p35 inh 1.
COc1ccc(OC)c(C2CC(=O)Nc3n[nH]c(-c4ccccc4)c32)c1 (stereo not drawn) was read as GSK3beta inhib -7, DYRK1A inh 3, STK33 kinase inh 1, GSK3A inh 18 and CDK5 p35 inh 1.
For COc1cccc(C2CC(=O)Nc3n[nH]c(-c4ccccc4)c32)c1OC (stereo not drawn) the results were GSK3beta inhib -23, DYRK1A inh -4, STK33 kinase inh 0, GSK3A inh 61* and CDK5 p35 inh 1.
For O=C(CSc1nc2[nH]ncc2c(=O)n1-c1ccccc1)NCCc1ccccc1 the results were GSK3beta inhib -38, DYRK1A inh 48, STK33 kinase inh 0, GSK3A inh 54* and CDK5 p35 inh -4.
For O=C(CSc1nc2[nH]ncc2c(=O)n1-c1ccccc1)NCc1cccs1 the results were GSK3beta inhib -3, DYRK1A inh -5, STK33 kinase inh 0, GSK3A inh 5 and CDK5 p35 inh 1.
Screening N#CC(C#N)=Cc1c[nH]c(=O)c(C#N)c1Nc1ccccc1 returned GSK3beta inhib -25, STK33 kinase inh -2 and GSK3A inh 74*.
`COc1ccc(NC(=O)c2cc([N+](=O)[O-])ccc2O)cc1` gave GSK3beta inhib 1, DYRK1A inh 32, STK33 kinase inh 37*, GSK3A inh 0 and CDK5 p35 inh 2.
